Measurements taken from PMC4561054 (Drugs in R&D, 2015).
Several values for one entry are separate records, joined by “and”; a condition that tells them apart may be missing. Equal values may be shown once. Entries after “also recorded” stand apart in the source; their conditions may differ. Read-outs that look alike come from different tables or passages of the source.

What was measured:
[1] = cited from earlier work
[2] = cited from earlier work; remark: listed apart in the source
[3] = 14C-simeprevir mass balance study; assay type: in vivo, human; conditions: as summarised in Discussion
Procedure, shortened: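 Healthy adult males (18–55 y, BMI 18.0–30.0 kg/m2, nonsmokers). Single oral 200-mg dose of 14C-labelled plus unlabelled test compound in polyethylene glycol 400, fed, 1.85 MBq total. Urine pooled at 0–8, 8–16, 16–24, 24–36 and 36–48 h, then every 24 h. Every stool collected until ≥Day 8, <2 % of dose excreted per 24 h, and ≥7 stools. Radioactivity read by […] and expressed as % of dose; six subjects.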

[4] = assay type: in vivo, human; conditions: for half-life: both, human, plasma, oral, 150 mg, Mean half-life
Procedure, shortened: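 Severe renal impairment (eGFR ≤29 mL/min/1.73 m2) versus matched normal-function subjects (eGFR ≥80), n = 8 each. Oral 150 mg test compound capsule daily, fed, for 7 days; Day 7 dose given after ≥10-h fast plus standard breakfast. Plasma drawn pre-dose Days 5–6 and on Day 7 at 0–72 h; LC-MS/MS. Noncompartmental Cmin, Cmax and AUC24 taken on log scale. Linear mixed-effects model gave LS means and 90 % CI of group difference.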

plasma proteins = assay: Unbound simeprevir in plasma; assay type: in vitro ADME, human
Procedure, shortened: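 Subjects with severe renal impairment or matched normal renal function, given 150 mg test compound orally daily for 7 days. Blood drawn pre-dose and 4 h post-dose. Unbound concentration measured by dialysis, then liquid scintillation counting of spiked tritiated test compound. Mean and SD reported per time point, plus fraction unbound.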

[5] = Safety evaluation, Study 1; assay type: in vivo, human
Procedure, shortened: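 Six healthy male nonsmokers (18–55 y) given one oral 200-mg dose of radiolabelled test compound in polyethylene glycol 400, fed. Safety covered subject-reported AEs, hematology, biochemistry, coagulation, urinalysis and electrocardiogram. Descriptive statistics only.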

[6] = Safety and tolerability, Study 2; assay type: in vivo, human
Procedure, shortened: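 Non-HCV-infected adults (18–70 y). Severe renal impairment group had MDRD eGFR ≤29 mL/min/1.73 m2 and no dialysis. Controls had eGFR ≥80 and were matched for sex, race, age and BMI. All took 150 mg test compound orally daily, fed, for 7 days. Subject-reported AEs recorded; hematology/biochemistry on Days 1, 3, 5, 7 and 8; urinalysis and ECG on Days 1 and 7.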

HCV genotype 1 [7] = conditions: treatment-naïve patients, simeprevir plus ribavirin and pegylated interferon, cited from earlier work
HCV genotype 1 [8] = conditions: COSMOS; simeprevir plus sofosbuvir with or without ribavirin; cited from earlier work
[9] = cited from earlier work; remark: listed apart in the source
[10] = preclinical studies; cited from earlier work
[11] = 14C-daclatasvir excretion study
[12] = whole study period, six healthy subjects
[13] = renal impairment group, treatment phase
[14] = subject with rhabdomyolysis (also on high-dose fenofibrate), Day 9
[15] = moderate to severe renal impairment vs healthy, single 400-mg dose

## CC(C)OC(=O)[C@H](C)N[P@](=O)(OC[C@H]1O[C@@H](n2ccc(=O)[nH]c2=O)[C@](C)(F)[C@@H]1O)Oc1ccccc1 [sofosbuvir]
[1]; 400-mg 14C-sofosbuvir dose
  14C-sofosbuvir recovered from the urine: 80%
[2]; mild renal impairment vs normal renal function, single 400-mg dose
  Increase in AUCinf: 61%
[2]; moderate renal impairment vs normal renal function, single 400-mg dose
  Increase in AUCinf: 107%
[2]; severe renal impairment vs normal renal function, single 400-mg dose
  Increase in AUCinf: 171%

## COC(=O)N[C@H](C(=O)N1CCC[C@H]1c1nc(-c2ccc(-c3ccc(-c4c[nH]c([C@@H]5CCCN5C(=O)[C@@H](NC(=O)OC)C(C)C)n4)cc3)cc2)c[nH]1)C(C)C [daclatasvir]
[1]; [11]
  Recovery from the feces: 88%
  Total radioactivity dose eliminated in urine: 6.6%
[1]
  Renal excretion: < 10%
[2]; ESRD
  Increase in AUCinf: ~51%
[2]; moderate renal impairment
  Increase in AUCinf: approximately 18%
[2]; severe renal impairment
  Increase in AUCinf: ~39%

## COc1ccc2c(O[C@@H]3C[C@H]4C(=O)N[C@]5(C(=O)NS(=O)(=O)C6CC6)C[C@H]5/C=C\CCCCN(C)C(=O)[C@@H]4C3)cc(-c3nc(C(C)C)cs3)nc2c1C [simeprevir]
[3]
  14C-simeprevir excreted in the urine: < 2%
[4]; based on LS mean ratio, Day 7
  AUC24h higher in severe renal impairment compared with healthy subjects: 62%
  Cmax higher in severe renal impairment compared with healthy subjects: 34%
[4]; healthy subjects
  half-life: 1000 min
[4]; subjects with severe renal impairment
  half-life: 1440 min
Plasma proteins; matched healthy subjects, 4 h post-dose, SD 0.2574
  Mean unbound plasma concentration: 0.2714
Plasma proteins; matched healthy subjects, pre-dose, SD 0.1567
  Mean unbound plasma concentration: 0.1142
Plasma proteins; subjects with renal impairment, 4 h post-dose
  Mean unbound plasma concentration: 0.4216 (SD 0.3319)
Plasma proteins; subjects with renal impairment, pre-dose
  Mean unbound plasma concentration: 0.2892 (SD 0.4411)
[5]; Study 1
  Deaths or AEs resulting in permanent premature discontinuation: No deaths or AEs resulting in permanent premature discontinuation from the study occurred
[5]; [12]
  Dry mouth, subjects: one subject
  Increased ALT and AST levels, subjects: two subjects
  Prolonged aPTT, subjects: two subjects
[5]; whole study period, six healthy subjects, single 200-mg dose
  Subjects with at least one AE: five subjects
[6]; Study 2
  Deaths or AEs resulting in permanent premature discontinuation of simeprevir: No deaths or AEs resulting in permanent premature discontinuation of simeprevir occurred
[6]; Study 2, both groups
  Severity of most AEs: grade I or II; also recorded: grade 1 or 2
[6]; control group, treatment phase
  Subjects with at least one AE: 12.5%
[6]; control group, whole study period
  Subjects with at least one AE: 37.5%
[6]; one subject of renal impairment group, also receiving fenofibrate
  Severity of rhabdomyolysis: grade 3
[6]; [13]
  Subjects with at least one AE: 50%
  Subjects with hyperbilirubinemia: 12.5%
  Subjects with hypertension: 12.5%
  Subjects with increased blood alkaline phosphatase: 12.5%
  Subjects with myalgia: 12.5%
  Subjects with rhabdomyolysis: 12.5%
[6]; renal impairment group, whole study period
  Subjects with at least one AE: 50%
[6]; same subject, also taking high-dose fenofibrate
  Relatedness of rhabdomyolysis and myalgia (investigator): probably related to simeprevir
[6]; [14]
  Creatine kinase level: 96.76 μkat/L
  Creatine kinase muscle brain fraction levels: 20.84 µg/L and 19.45 µg/L
  Myoglobin levels: 1200 µg/L and 1475 µg/L and 1476 µg/L
HCV genotype 1 [7]; QUEST-1
  SVR rate: 80%
HCV genotype 1 [7]; QUEST-2
  SVR rate: 81%
HCV genotype 1 [8]
  SVR rates: 92–94%
[9]; HCV-infected subjects with normal renal function
  half-life: 41 h
[9]; HCV-infected subjects without renal impairment
  AUC (range of concentrations observed in phase III studies): 4848–449,185 ng·h/mL
[9]
  Concentrations in subjects with HCV infection compared with non-HCV-infected subjects: two- to three-fold higher
[10]
  Tissue distribution: predominately distributed to the liver and intestines with low distribution (similar or less than plasma) to the kidneys

## NC(=O)c1ncn([C@@H]2O[C@H](CO)[C@@H](O)[C@H]2O)n1 [ribavirin]
[1]; 600-mg 14C-ribavirin dose
  Radioactivity excreted in the urine: 61%
[2]; [15]
  Decrease in apparent clearance: 50–75%
  Increase in AUC: two- to three-fold increase
